One block for each compound: values may come before it.
Tests used:
[1] = Biodistribution of Pt in A375M tumor-bearing mice; type: in vivo; settings: 1 mg/kg Pt IV, 24 h post injection
[2] = Toxicity and pathology studies; type: in vivo, mice
Outline: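 Female athymic nude mice (5–6 wk, 18–22 g) were dosed IV weekly during therapeutic treatment. Mice for histology received four doses of 1 mg/kg each. Serum AST, ALT and BUN were measured, with BUN taken 7 days after the last dose. Heart, liver, spleen, lung and kidney were formalin-fixed, H&E-stained and imaged by light microscopy. Data are mean ± SEM, compared by one-way ANOVA.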

[3] = cited from earlier work
[4] = cited from earlier work; remark: listed apart in the source

- accumulation in tumors, injected dose (ID) per gram [1]: 1.2 % ID/g
Structure (SMILES): [NH2][Pt]([NH2])([Cl])[Cl] [CDDP, cisplatin]
- nephrotoxicity (kidney H&E histology) ([2]; four doses, 1 mg/kg each): glomeruloscelorsis, tubular cell atrophy, and cystic dilatation of renal tubes
- BUN versus control group ([2]; measured 7 days after the last treatment): no significant difference
- ALT ([2]; serum, after treatment): fell within the normal range
- AST ([2]; serum, after treatment): fell within the normal range

Structure (SMILES): [NH2][Pt]([NH2])([I])[I] [CDDP-I, iodinated cisplatin]
- anti-tumor efficacy [3]: ineffective
- solubility in water and organic solvents [4]: insolubility
